Results collected from several papers.
Compare with care: the assays were run in different laboratories.
Target: Mitogen-activated protein kinase kinase kinase 9 (MAP3K9, Homo sapiens, UniProt P80192)

| Structure (SMILES) | observed | mode | method | tested at | quantity | result |
| --- | --- | --- | --- | --- | --- | --- |
| C#Cc1n[nH]c2c(-c3cn([C@@H](C)c4ccccc4)c(=O)[nH]c3=O)cc(F)cc12 | enzyme activity | inhibitor | – | 0.1 µM | inhibition | 11% |
| N#CC1(c2ccccn2)CCN(Cc2cc(C(=O)O)c(=O)n3ccccc23)CC1 | cell-free assay | – | competition with immobilised ligand | 1 µM | remaining binding | 92% |
| Nc1ncc(-c2nc(N3CCOCC3)nc(N3CCOCC3)n2)c(C(F)F)n1 | binding | – | competition with immobilised ligand | 10 µM | remaining binding | 42% |
| Cn1cc(-c2cccc(N3CCc4c(sc5c4CC(C)(C)C5)C3=O)c2CO)cc(Nc2ccncn2)c1=O | enzyme activity | inhibitor | – | 1 µM | inhibition | -3% |
| COc1cc(Nc2ncc(F)c(Nc3ccc4c(n3)NC(=O)C(C)(C)O4)n2)cc(OC)c1OC | binding | – | competition with immobilised ligand | 10 µM | inhibition | 99% |
| Cn1cc(-c2cc(F)cc(N3CCn4c(cc5c4CCCC5)C3=O)c2CO)cc(Nc2ccc(N3CCN(C4COC4)CC3)cn2)c1=O | enzyme activity | inhibitor | – | 0.1 µM | inhibition | 4% |
| CC(C)(C)c1cc(C=C(C#N)C#N)cc(Br)c1O | enzyme activity | inhibitor | – | 0.5 µM | remaining activity | 90.2% |
| Cn1cncc1[C@](O)(COc1ccc(C#N)cc1-c1ccc(OC(F)(F)F)cc1)c1ccc(C#N)cc1 | cell-free assay | – | competition with immobilised ligand | 1 µM | remaining binding | 81% |
| COc1ncccc1-c1cnn2ccc(N3CCN(C(=O)OC(C)C)CC3)nc12 | binding | – | competition with immobilised ligand | 1 µM | remaining binding | 100% |
| O=c1[nH]c2ccccc2n1C1CCN(Cc2ccc(-c3[nH]c4cc5ncnc5cc4nc3-c3ccccc3)cc2)CC1 | cell-free assay | – | – | 0.5 µM | remaining signal | 93.9% |
| C#Cc1n[nH]c2c(-c3cn([C@@H](C)c4ccccn4)c(=O)[nH]c3=O)cc(F)cc12 | enzyme activity | inhibitor | – | 0.1 µM | inhibition | 8% |
| Cc1nn(C)cc1-c1nc2c(N3CCN(Cc4ccc(Cl)cc4)CC3)c(Cl)cnc2[nH]1 | binding | – | competition with immobilised ligand | 1 µM | remaining binding | 15% |
